Reference: ChEMBL document CHEMBL2086372 (ACS Med Chem Lett, 2012)
Active and inactive are the calls of the source. The calls are words filed in the database; no cut-off is given here.

Assays:
[1] = target: T1, 5-hydroxytryptamine receptor 1A (Homo sapiens, UniProt P08908); test: Displacement of [3H]8-OH-DPAT from human 5HT1A receptor expressed in HeLa cells after 30 mins; assay type: cell-based
T1 sequence (P08908 whole entry): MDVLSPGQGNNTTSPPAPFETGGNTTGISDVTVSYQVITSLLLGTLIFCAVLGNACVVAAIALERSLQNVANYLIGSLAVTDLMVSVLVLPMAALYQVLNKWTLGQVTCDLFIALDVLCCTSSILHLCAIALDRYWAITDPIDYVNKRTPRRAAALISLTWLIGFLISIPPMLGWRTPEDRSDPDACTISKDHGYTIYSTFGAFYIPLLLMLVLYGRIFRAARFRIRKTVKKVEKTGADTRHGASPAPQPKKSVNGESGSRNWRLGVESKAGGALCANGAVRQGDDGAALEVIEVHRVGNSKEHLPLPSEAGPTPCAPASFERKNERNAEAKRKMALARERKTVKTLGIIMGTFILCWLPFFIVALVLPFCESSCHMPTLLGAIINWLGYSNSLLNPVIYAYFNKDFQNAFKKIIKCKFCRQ
In short: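 pKi is derived from displacement of [3H]-8-OH-DPAT binding at human cloned 5-HT1A receptor. Values are means ± SEMs of 3–6 separate experiments.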

[2] = system: Mus musculus; test: Antidepressant activity in CD1 mouse assessed as decrease in immobility time at 0.025 mg/kg, ip administered 30 mins prior to coadministration with WAY100635 measured after 15 mins by forced swim test relative to vehicle-treated control; assay type: functional, organism-based; design: dose 0.025 mg/kg
In short: (§1)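 Forced swimming test in mice using 0.025 mg/kg ip test dose. It was combined with the 5-HT1A antagonist WAY 100635 (0.1 mg/kg, sc) or with the α2 antagonist yohimbine (1.250 mg/kg, ip). Each antagonist was also given alone. Immobility time is the read-out, given as means ± SEMs of 7–8 animals.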

[3] = target: T2, 5-hydroxytryptamine receptor 1A (Homo sapiens) (UniProt P08908); settings: HeLa
T2 sequence (whole entry): T1 sequence (P08908 whole entry)

[4] = target: T3, Alpha-2C adrenergic receptor (Homo sapiens) (UniProt P18825); test: Agonist activity at human alpha2C adrenoceptor expressed in CHO cells assessed as extracellular acidification measured after 4 mins by cytosensor microphysiometric analysis relative to control; assay type: functional, cell-based
T3 sequence (whole entry): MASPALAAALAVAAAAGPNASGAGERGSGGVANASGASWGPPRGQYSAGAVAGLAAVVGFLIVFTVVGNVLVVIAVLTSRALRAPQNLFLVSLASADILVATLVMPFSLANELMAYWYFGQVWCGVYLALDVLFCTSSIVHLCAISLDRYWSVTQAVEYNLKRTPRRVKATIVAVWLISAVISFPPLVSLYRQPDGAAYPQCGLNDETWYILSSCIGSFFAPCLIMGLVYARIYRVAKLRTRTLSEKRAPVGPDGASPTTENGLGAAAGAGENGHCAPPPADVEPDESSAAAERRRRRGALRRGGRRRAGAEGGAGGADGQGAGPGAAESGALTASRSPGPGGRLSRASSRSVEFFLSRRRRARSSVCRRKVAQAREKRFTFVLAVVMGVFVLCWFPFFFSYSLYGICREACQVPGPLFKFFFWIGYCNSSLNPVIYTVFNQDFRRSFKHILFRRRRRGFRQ
In short: (§2)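 Binding and functional assays run on CHO cells expressing recombinant human α2-AR subtypes. Functional read-outs are agonist potency (pEC50) with intrinsic activity (ia), or antagonist pKb. Affinity is reported as pKi. Values are means ± SEMs of 3–6 separate experiments.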

[5] = system: Mus musculus; test: Antidepressant activity in CD1 mouse assessed as decrease in immobility time at 0.025 mg/kg, ip administered 15 mins prior to coadministration with yohimbine measured after 15 mins by forced swim test relative to vehicle-treated control; assay type: functional, organism-based; design: dose 0.025 mg/kg; in short: as §1
[6] = target: T4, Alpha-2A adrenergic receptor (Homo sapiens) (UniProt P08913); settings: CHO
T4 sequence (whole entry): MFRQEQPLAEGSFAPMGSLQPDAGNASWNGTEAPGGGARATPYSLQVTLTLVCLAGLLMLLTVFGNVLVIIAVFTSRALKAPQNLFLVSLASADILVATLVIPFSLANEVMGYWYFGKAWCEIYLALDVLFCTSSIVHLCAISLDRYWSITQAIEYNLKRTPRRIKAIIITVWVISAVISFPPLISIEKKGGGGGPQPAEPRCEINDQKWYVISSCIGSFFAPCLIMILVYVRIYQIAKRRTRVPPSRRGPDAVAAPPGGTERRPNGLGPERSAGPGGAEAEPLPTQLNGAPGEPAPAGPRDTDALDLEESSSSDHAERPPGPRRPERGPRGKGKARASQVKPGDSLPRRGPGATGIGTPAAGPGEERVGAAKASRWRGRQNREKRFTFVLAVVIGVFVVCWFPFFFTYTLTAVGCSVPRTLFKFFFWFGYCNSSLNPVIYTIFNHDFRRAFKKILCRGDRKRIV

[7] = target: T5, Alpha-2A adrenergic receptor (Homo sapiens, UniProt P08913); test: Displacement of [3H]RX821002 from human alpha2A adrenoceptor expressed in CHO cells after 30 mins by scintillation counting; assay type: cell-based; in short: as §2
T5 sequence (P08913 whole entry): T4 sequence (whole entry)

[8] = system: Mus musculus; test: Effect on morphine-dependence in CD1 mouse assessed as decrease in naloxone-precipitated rearing at 0.025 mg/kg, ip administered acutely 15 mins prior to naloxone challenge relative to vehicle-treated control; assay type: functional, organism-based; design: dose 0.025 mg/kg
In short: (§3)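 Expression of morphine dependence in mice, tested with a single acute ip dose (racemate 0.05 mg/kg, enantiomers 0.025 mg/kg). Withdrawal was precipitated by naloxone in control and morphine-treated mice. Scored signs were jumping frequency and somatic signs (rearing, forepaw tremors, teeth chatter). Groups were compared with vehicle and with the morphine group.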

[9] = target: T6, Alpha-2C adrenergic receptor (Homo sapiens, UniProt P18825); test: Displacement of [3H]RX821002 from human alpha2C adrenoceptor expressed in CHO cells after 30 mins by scintillation counting; assay type: cell-based; in short: as §2
T6 sequence (P18825 whole entry): T3 sequence (whole entry)

[10] = system: Mus musculus; test: Effect on morphine-dependence in CD1 mouse assessed as decrease in naloxone-precipitated forepaw tremors at 0.025 mg/kg, ip administered chronically 15 mins prior to each morphine challenge relative to vehicle-treated control; assay type: functional, organism-based; design: dose 0.025 mg/kg
In short: as §3, with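 “Acquisition” for “Expression”, “repeated” for “a single acute”, “dosing” for “dose”, “naloxone.” for “naloxone in control and morphine-treated mice.”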

[11] = system: Mus musculus; test: Effect on morphine-dependence in CD1 mouse assessed as decrease in naloxone-precipitated jumping at 0.025 mg/kg, ip administered chronically 15 mins prior to each morphine challenge relative to vehicle-treated control; assay type: functional, organism-based; design: dose 0.025 mg/kg
In short: as §3, with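 “Acquisition” for “Expression”, “repeated” for “a single acute”, “dosing” for “dose”, “naloxone.” for “naloxone in control and morphine-treated mice.”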

[12] = target: T6, Alpha-2C adrenergic receptor; test: Agonist activity at human alpha2C adrenoceptor expressed in CHO cells assessed as extracellular acidification measured after 4 mins by cytosensor microphysiometric analysis; assay type: functional, cell-based; in short: as §2
[13] = system: Mus musculus; test: Effect on morphine-dependence in CD1 mouse assessed as decrease in naloxone-precipitated jumping at 0.025 mg/kg, ip administered acutely 15 mins prior to naloxone challenge relative to vehicle-treated control; assay type: functional, organism-based; design: dose 0.025 mg/kg; in short: as §3
[14] = system: Mus musculus; test: Effect on morphine-dependence in CD1 mouse assessed as decrease in naloxone-precipitated rearing at 0.025 mg/kg, ip administered chronically 15 mins prior to each morphine challenge relative to vehicle-treated control; assay type: functional, organism-based; design: dose 0.025 mg/kg
In short: as §3, with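 “Acquisition” for “Expression”, “repeated” for “a single acute”, “dosing” for “dose”, “naloxone.” for “naloxone in control and morphine-treated mice.”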

[15] = system: Mus musculus; test: Effect on morphine-dependence in CD1 mouse assessed as decrease in naloxone-precipitated teeth chatter at 0.025 mg/kg, ip administered chronically 15 mins prior to each morphine challenge relative to vehicle-treated control; assay type: functional, organism-based; design: dose 0.025 mg/kg
In short: as §3, with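 “Acquisition” for “Expression”, “repeated” for “a single acute”, “dosing” for “dose”, “naloxone.” for “naloxone in control and morphine-treated mice.”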

[16] = system: Mus musculus; test: Effect on morphine-dependence in CD1 mouse assessed as decrease in naloxone-precipitated forepaw tremors at 0.025 mg/kg, ip administered acutely 15 mins prior to naloxone challenge relative to vehicle-treated control; assay type: functional, organism-based; design: dose 0.025 mg/kg; in short: as §3
[17] = target: T7, Alpha-2B adrenergic receptor (Homo sapiens, UniProt P18089); test: Displacement of [3H]RX821002 from human alpha2B adrenoceptor expressed in CHO cells after 30 mins by scintillation counting; assay type: cell-based; in short: as §2
T7 sequence (P18089 whole entry): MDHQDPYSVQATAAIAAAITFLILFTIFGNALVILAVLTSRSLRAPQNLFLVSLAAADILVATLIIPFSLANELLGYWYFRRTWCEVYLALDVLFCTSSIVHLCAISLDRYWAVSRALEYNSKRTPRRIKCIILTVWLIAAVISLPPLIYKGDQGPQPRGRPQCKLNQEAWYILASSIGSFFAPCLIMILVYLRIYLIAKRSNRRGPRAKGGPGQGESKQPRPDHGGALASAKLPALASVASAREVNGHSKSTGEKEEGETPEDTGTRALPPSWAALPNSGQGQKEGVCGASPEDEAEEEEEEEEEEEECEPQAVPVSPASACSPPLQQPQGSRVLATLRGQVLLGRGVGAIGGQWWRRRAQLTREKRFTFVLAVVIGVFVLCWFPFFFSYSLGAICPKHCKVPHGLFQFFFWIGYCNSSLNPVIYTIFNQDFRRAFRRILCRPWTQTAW

[18] = target: T7, Alpha-2B adrenergic receptor; test: Agonist activity at human alpha2B adrenoceptor expressed in CHO cells assessed as extracellular acidification measured after 4 mins by cytosensor microphysiometric analysis
[19] = system: Mus musculus; test: Effect on morphine-dependence in CD1 mouse assessed as decrease in naloxone-precipitated teeth chatter at 0.025 mg/kg, ip administered acutely 15 mins prior to naloxone challenge relative to vehicle-treated control; assay type: functional, organism-based; design: dose 0.025 mg/kg; in short: as §3
[20] = system: Mus musculus; test: Antidepressant activity in CD1 mouse assessed as decrease in immobility time at 20 mg/kg, ip after 15 mins by forced swim test relative to vehicle-treated control; assay type: functional, organism-based; design: dose 20 mg/kg
In short: (§4)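 Mouse forced swimming test with immobility time as the read-out. Single ip doses were 0.012, 0.025, 0.05, 0.2 or 0.5 mg/kg, with fluoxetine 20 mg/kg ip as reference. Results are compared against vehicle-treated mice and given as means ± SEMs of 8–9 animals.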

[21] = target: T8, Alpha-2B adrenergic receptor (Homo sapiens) (UniProt P18089); settings: CHO
T8 sequence (whole entry): T7 sequence (P18089 whole entry)

[22] = system: Mus musculus; test: Antidepressant activity in CD1 mouse assessed as decrease in immobility time at 0.2 mg/kg, ip after 15 mins by forced swim test relative to vehicle-treated control; assay type: functional, organism-based; design: dose 0.2 mg/kg; in short: as §4
[23] = system: Mus musculus; test: Antidepressant activity in CD1 mouse assessed as decrease in immobility time at 0.5 mg/kg, ip after 15 mins by forced swim test relative to vehicle-treated control; assay type: functional, organism-based; design: dose 0.5 mg/kg; in short: as §4
[24] = system: Mus musculus; test: Antidepressant activity in CD1 mouse assessed as decrease in immobility time at 0.05 mg/kg, ip after 15 mins by forced swim test relative to vehicle-treated control; assay type: functional, organism-based; design: dose 0.05 mg/kg; in short: as §4
[25] = system: Mus musculus; test: Antidepressant activity in CD1 mouse assessed as decrease in immobility time at 0.025 mg/kg, ip after 15 mins by forced swim test relative to vehicle-treated control; assay type: functional, organism-based; design: dose 0.025 mg/kg; in short: as §4
[26] = system: Mus musculus; test: Antidepressant activity in CD1 mouse assessed as decrease in immobility time at 0.012 mg/kg, ip after 15 mins by forced swim test relative to vehicle-treated control; assay type: functional, organism-based; design: dose 0.012 mg/kg; in short: as §4

SMILES	Ki [1] [nM]	Activity [2]	pD2 [3]	Intrinsic activity [4]	Activity [5]	pKb [6]	Ki [7] [nM]	Activity [8]	Ki [9] [nM]	Activity [10]	Activity [11]	EC50 [12] [nM]	Activity [13]	Activity [14]	Activity [15]	Activity [16]	Ki [17] [nM]	EC50 [18] [nM]	Activity [19]	other results
C=CCc1ccccc1O[C@@H](C)C1=NCCN1	35.5	inactive	7.19	0.9	inactive	7.8														
C[C@H](Oc1ccccc1CC1CC1)C1=NCCN1	5.75	inactive		0.85	inactive		41.7	Active	275	Active	Active	2	Active	Active	Active	Active	407	1580	Active	
CNCCC(Oc1ccc(C(F)(F)F)cc1)c1ccccc1 (stereo unspecified)																				Activity [20]: Active
C=CCc1ccccc1OC(C)C1=NCCN1 (racemic) [ALLYPHENYLINE]	28.2		6.86	0.9		7.4														pEC50 [21]: inactive; Activity [22]: Active; Activity [23]: inactive; Activity [24]: Active; Activity [25]: Active; Activity [26]: inactive
C[C@@H](Oc1ccccc1CC1CC1)C1=NCCN1	39.8	inactive		0.75	inactive		44.7	Active	234	Active	Active	316	Active	Active	Active	Active	339	3980	Active	
